Screens as filed in PubChem BioAssay.
Most compounds without a hit are left out; they make up all but 1.6% or so of the library.
NR1D1 modulator: modulators of Rev-erb alpha DNA binding, primary screen, biochemical, FITC-DNA, fluorescence polarization, uHTS; actives 0.79% (n = 370,000); Rev-erbα–FITC-DNA binding, 90 min; activity, % at 10 µM;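 active means activity above about 14%, limit read from the data; passing the limit was not always enough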;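 further: 0% = DMSO wells with 35 nM protein and 100% = DMSO wells with 750 nM protein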
NR2E3 ag-1: NR2E3 agonists in two-hybrid cells, primary screen, cell-based, luminescence, CHO-S, Gal4-NCOR/VP16-NR2E3; Photoreceptor-specific nuclear receptor (Homo sapiens), Q9Y5X4; luciferase; inhibition of corepressor binding, % at 3.98 µM; actives 0.35% (n = 360,000);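 active means inhibition above the mean of all tested compounds plus 3 SD, cut at about 70% in these data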;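 further: 0% = DMSO with NR2E3 transfected cells and 100% = cells lacking NR2E3 construct; higher means lower luciferase signal from less NR2E3 corepressor binding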
Target sequence (Q9Y5X4 whole entry, looked up, the tested form may be a part): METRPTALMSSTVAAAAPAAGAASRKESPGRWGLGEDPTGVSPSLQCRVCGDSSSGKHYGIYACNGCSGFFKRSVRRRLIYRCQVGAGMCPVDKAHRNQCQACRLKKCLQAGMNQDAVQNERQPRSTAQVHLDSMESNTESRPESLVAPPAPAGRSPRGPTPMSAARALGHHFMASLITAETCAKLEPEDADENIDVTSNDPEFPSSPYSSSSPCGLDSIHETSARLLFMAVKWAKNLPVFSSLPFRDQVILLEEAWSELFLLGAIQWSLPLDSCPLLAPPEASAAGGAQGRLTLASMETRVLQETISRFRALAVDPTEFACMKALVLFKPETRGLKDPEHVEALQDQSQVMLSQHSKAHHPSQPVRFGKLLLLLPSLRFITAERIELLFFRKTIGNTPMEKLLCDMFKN
NR2E3 ag-2: inhibitors of NR2E3-RetCOR corepressor binding, primary screen, NR2E3 agonist project, biochemical, TR-FRET, GST-NR2E3, biotin-RetCOR; inhibition of corepressor binding, % at 4.78 µM; AID 2300, 2010; 1536-well; actives 0.12% (n = 320,000);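 active means percent inhibition above the cutoff of mean plus 3 SD of all tested compounds, set per screening campaign, cut at about 20% in these data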;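 further: 0% = DMSO wells and 100% = biotin wells as full block of FRET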
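Material: NR2E3–RetCOR corepressor complex / Incubation: Compound–protein incubation for 5 h at 4 °C / Dosing: compound at 4.8 µM, single dose / Detection: time-resolved FRET / Benchmarks: high control biotin, low control 0.6% DMSO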
PG9 Ab binder: binders of HIV-1 gp120 antibody PG9, primary screen, biochemical, TR-FRET. inhibition, % at 6.7 µM. HIV-1 gp120 / PG9 antibody interaction. AID 624416, 2012. actives 0.43% (n = 360,000). TR-FRET gp120-PG9 antibody binding; in the data active means inhibition above about 8.5%
PKA-R1A activ: activators of PKA-R1A holoenzyme, primary screen, biochemical, fluorescence polarization, Cy5-IP20, bovine R1A, mouse PKAc. cAMP-dependent protein kinase type I-alpha regulatory subunit (Bos taurus) + …. actives 0.083% (n = 340,000). AID 504707, 2011. activation, % at 11.4 µM. PKA-R1A dissociation; scaled: DMSO 0%, 113 µM cGMP 100%;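 active means percent activation above the mean of all tested compounds plus 3 SD, cut at about 19% in these data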;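 further: higher means more PKAc released from R1A so a rise in polarization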
PKA-R2B act: activators of PKA-R2B holoenzyme, primary screen, biochemical, fluorescence polarization, Cy5-IP20, human | activation, % at 11.4 µM | cAMP-dependent protein kinase catalytic subunit beta (Homo sapiens) + cAMP-dependent … | actives 0.079% (n = 340,000) | PKA-R2B holoenzyme dissociation; R2B truncated from residue 108, S112A mutant; 0% DMSO only, 100% 113 µM cGMP | AID 504700, 2011;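 active means activation above a cutoff set at the mean over all compounds plus 3 SD, cut at about 18% in these data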;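 further: higher means more holoenzyme dissociation and a rise in polarization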
NR2E3 ag conf: NR2E3 agonist confirmation in cells, cell-based, luminescence, CHO-S two-hybrid | AID 624378, 2012 | inhibition, % at 3.98 µM | CHO-S mammalian two-hybrid NR2E3-NCOR, luciferase luminescence | shares compounds with NR2E3 ag-1 | actives 51% (n = 2,300);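 active means average inhibition above a cutoff equal to the mean inhibition of all tested compounds plus one SD, cut at about 70% in these data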;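 further: 0% = DMSO in NR2E3 cells and 100% = DMSO in cells lacking NR2E3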
VP16 counter: GAL4-VP16 reporter modulators, confirmation, counter-screen for NR2E3 agonist project, cell-based, luminescence, CHO-S, high throughput; shares compounds with NR2E3 ag-1; CHO-S GAL4-VP16 luciferase reporter; inhibition, % at 3.98 µM; actives 29% (n = 2,300); AID 624379, 2012;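 active means mean inhibition above a cutoff equal to the average over all tested compounds plus one standard deviation, cut at about 70% in these data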;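 further: luciferase from a UAS reporter driven by GAL4-VP16 transactivation; 0% = DMSO with VP16-transfected cells and 100% = DMSO with cells lacking VP16; higher means less reporter light so more repression of VP16 activity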
* = called active by the depositor; · = no result given.

SMILES	NR1D1 modulator	NR2E3 ag-1	NR2E3 ag-2	PG9 Ab binder	PKA-R1A activ	PKA-R2B act	NR2E3 ag conf	VP16 counter
Cc1cccc(C)c1N1CCN(C(c2cc3ccccc3o2)c2nnnn2C(C)(C)C)CC1 (configuration not stated)	·	75*	·	·	·	·	84*	67
CCN(CC)c1ccc(/C=c2\sc3nc4ccccc4n3c2=O)c(O)c1	10	58	·	0	-7	5	79*	60
CCCC(=O)c1ccc(N2CCN(C(=O)c3ccccc3Br)CC2)c(F)c1	1	84*	0	-1	-4	-8	74*	68
COc1ccc(/C=C(\C#N)C(=O)OCC(=O)NCc2ccccc2)cc1	4	2	0	-2	-15	3	·	·
CCc1ccc(-c2nc(CSCC(=O)N3CCN(c4ncccn4)CC3)c(C)o2)cc1	2	66	1	1	-13	6	71*	63
Cc1ccc([C@H]2C(C(=O)O)=CC[C@@H](c3ccc(Cl)cc3)N2S(=O)(=O)c2ccccc2C)cc1	·	48	·	·	-3	-13	28	31
Cc1cccc(CSC(=N)N)c1	10	4	-2	2	6	-1	·	·
O=C(CCCN1C(=O)/C(=C/c2ccc3c(c2)OCO3)SC1=S)Nc1cccc(C(=O)O)c1	-1	66	4	-2	-4	-6	43	68
CCCCN1CC(COCc2ccccc2)Oc2cccc(F)c2S1(=O)=O (configuration not stated)	12	-24	·	-2	-4	-7	·	·
CO[C@H]1C[C@@H](O[C@@H]2/C(C)=C/C[C@@H]3C[C@@H](C[C@]4(CC[C@H](C)[C@@H](C5CCCCC5)O4)O3)OC(=O)[C@@H]3C=C(C)/C(=N/O)[C@H]4OC/C(=C\C=C\[C@@H]2C)[C@]43O)O[C@@H](C)[C@H]1O	-2	·	·	·	·	·	·	·
Cc1cccc(N2CCN(C(=O)C3CCC(CNS(=O)(=O)c4cccs4)CC3)CC2)c1C (configuration not stated)	4	49	6	0	4	4	36	51
Cc1nn(C)c(C(=O)NCc2ccc(Cl)cc2)c1Cl	-1	61	-4	0	-10	-8	89*	75*
COc1cccc(Oc2cnc(N)nc2-c2ccc(OC)cc2O)c1	12	-77	8	0	-9	-8	·	·
COc1ccc(-n2ncc3c(N(C)C4CCCCC4)ncnc32)cc1	-6	79*	9	0	3	-5	60	38
Cc1ccc(S(=O)(=O)Nc2ccc3nc(C)sc3c2)cc1	·	72*	2	·	8	-13	88*	76*
CC(=NNC(=S)N1CC2CCC(CC2)C1)c1cnccn1	2	76*	·	2	0	-13	-20	-26
CC(=O)N1CCc2cc(S(=O)(=O)NC3CCCc4ccccc43)ccc21 (configuration not stated)	2	67	3	-3	-2	3	56	53
O=C(OCc1cn(Cc2cccc(F)c2)nn1)N1CCOCC1	-2	·	·	·	·	·	·	·
CC(C)CN1C(=O)[C@@]2(CC(=O)N(C)C2c2ccccc2)c2cc(-n3cc(CO)nn3)ccc21 (some centres not stated)	-4	·	·	·	·	·	·	·
CC(=O)c1ccc(NC(=O)c2ccccc2Sc2ncnc3sc(C)c(C)c23)cc1	-1	-13	0	-1	-6	-5	·	·
O=C(NC1CCCCCC1)c1c(O)nc2sccn2c1=O	3	-46	0	0	3	-6	·	·
CCOC(=O)c1cc(C#N)c(N2CCN(C(=O)c3cccc(C(F)(F)F)c3)CC2)nc1C(F)(F)F	0	50	1	1	-7	1	25	40
COc1ccccc1NC(=O)CSc1nc(N)cc(N)n1	0	-18	-1	0	1	-1	·	·
CC(C)Cc1nnc(NC(=O)c2cc3c(s2)CCC3)s1	1	-156	0	1	18	2	·	·
CC(Oc1ccccc1)c1nnc(N)s1 (configuration not stated)	-2	25	0	-1	2	-3	·	·
SMILES	NR1D1 modulator	NR2E3 ag-1	NR2E3 ag-2	PG9 Ab binder	PKA-R1A activ	PKA-R2B act	NR2E3 ag conf	VP16 counter
CC(=O)CC[C@H]1CC[C@]2(CCCN(C(=O)C3CCCCC3)C2)O1	7	·	·	·	·	·	·	·
OC1(c2cccc(C(F)(F)F)c2)CCN(c2ncnc3c2[nH]c2ccccc23)CC1	5	60	3	-1	-3	13	40	28
Cc1ccccc1Oc1cc(NC(=O)CCCn2nc(C)c([N+](=O)[O-])c2C)cc([N+](=O)[O-])c1	4	60	-1	-3	-8	-3	66	41
COc1cccc(/C=C2/SC(=S)N(CCCC(=O)Nc3ccc(O)cc3)C2=O)c1	6	54	1	-2	-6	0	15	70
CCOC(=O)c1cccc(NC(=O)CN(C)S(=O)(=O)c2ccco2)c1	-1	·	·	·	·	·	·	·
Cc1cc(N/N=C/c2ccc(F)cc2)nc(-n2nc(C)cc2C)n1	3	94*	-1	-1	·	·	3	25
CCn1c2c(n(C(C)=O)c1=O)C[C@@H](c1ccccc1)[C@@H](C)[C@@H](C(=O)N1CCCC1)C2	-7	·	·	0	·	·	·	·
Cn1c2ccccc2c(=O)c2ccc(C#CC3(O)CCCCC3)cc21	0	56	-3	0	-18	-8	17	-81
CC[C@@H](C(=O)[C@@H](C)[C@@H](O)[C@H](C)[C@@H]1O[C@@H]([C@@H](CC)C(=O)O)CC[C@@H]1C)[C@H]1O[C@]2(C=C[C@@H](O)[C@]3(CC[C@@](C)([C@H]4CC[C@](O)(CC)[C@H](C)O4)O3)O2)[C@H](C)C[C@@H]1C	-2	102*	·	1	2	7	100*	84*
CN(C)S(=O)(=O)c1ccc2nc(NC(=O)c3cccnc3)sc2c1	-4	-65	-2	-2	7	-14	·	·
CCN(CC)C(=O)CC[C@H]1CC[C@]2(CCCN(C(=O)C(C)(C)C)C2)O1	-5	·	·	·	·	·	·	·
Cc1ccc(NC(=O)c2ccccc2NS(=O)(=O)c2ccc(Cl)s2)cc1S(=O)(=O)N1CCOCC1	0	90*	2	-1	-10	4	99*	78*
